This passage reports solubility and selectivity ratio results from ChEMBL document CHEMBL5104224, “Alkyltriphenylphosphonium turns naphthoquinoneimidazoles into potent membrane depolarizers against mycobacteria” (RSC Med Chem, 2022).

One may read the solubility as the dissolved amount per volume that the medium holds.

Series [1] can be described thus: Aqueous solubility of compound at pH 7.4 measured after 24 hrs. To be noted: buffer. Type of series: physicochemical. In short, it runs like this:
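Stock in DMSO diluted to 100 μM in Universal buffer pH 7.4 with 1% DMSO. Agitated on filter plates for 24 h at 25°C, then filtered and the filtrate diluted with acetonitrile. Concentration read by UV absorbance against calibration curves made in buffer/acetonitrile 80:20. At least 3 occasions, using different stocks.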

Series [2] is described as follows: Selectivity index, ratio of IC50 for cytotoxicity against African green monkey Vero E6 cells to MIC50 for antimycobacterial activity against Mycobacterium tuberculosis H37Rv ATCC 27294. It is filed as toxicity, cell-based, Vero C1008. As to conditions: read-out: Selectivity Index. The method in brief:
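SI is the ratio of a Vero E6 IC50 to an H37Rv MIC50. Vero E6 cells in DMEM + 10% heat-inactivated FBS, 1% penicillin; 30,000 cells/well, 24 h adherence, then compound for 48 h (0.5% DMSO), 37°C, 5% CO2. MTS read at 490 nm after 3 h; IC50 from sigmoidal viability fit, ≥3 determinations. MIC50 by broth dilution: 50% growth inhibition versus drug-free control.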

Series [3] can be described thus: Selectivity index, ratio of IC50 for cytotoxicity against African green monkey Vero E6 cells to MIC50 for antimycobacterial activity against Mycobacterium bovis BCG ATCC 35734. Type of series: toxicity, cell-based, Vero C1008. To be noted: read-out: Selectivity Index.

The compound `CCCCCCCCn1c2c([n+](CCCC)c1C)C(=O)c1ccccc1C2=O.[Br-]` showed a solubility at 24 h in series [1] of 118 µM.

For `Cc1nc2c(n1CCCCCCCCC[P+](c1ccccc1)(c1ccccc1)c1ccccc1)C(=O)c1ccccc1C2=O`, the selectivity ratio was determined as 34 in series [2] and 21 in series [3].

Consider `Cc1nc2c(n1CCCCCCCCCCC[P+](c1ccccc1)(c1ccccc1)c1ccccc1)C(=O)c1ccccc1C2=O`, for which the selectivity ratio in series [2] is 5; in series [3] it was 11.

`CCCCn1c2c([n+](C3CCC4(CCCCC4)CC3)c1C)C(=O)c1ccccc1C2=O.[Br-]` showed a solubility at 24 h in series [1] of 118 µM.

As to `Cc1nc2c(n1CCCCCCCCCCC[P+](C1CCCCC1)(C1CCCCC1)C1CCCCC1)C(=O)c1ccccc1C2=O`, the selectivity ratio in series [3] worked out at 7.
